Experimental data: paper PMC11621760 (Proceedings of the National Academy of Sciences of the …, 2024)

Columns and labels:
AR [1] = target: T1, AR (Homo sapiens, UniProt P10275); test: AR transcriptional assays of the triazole series; assay type: cell-based; conditions: SI Fig. S1B/C
T1 sequence (P10275 1-920): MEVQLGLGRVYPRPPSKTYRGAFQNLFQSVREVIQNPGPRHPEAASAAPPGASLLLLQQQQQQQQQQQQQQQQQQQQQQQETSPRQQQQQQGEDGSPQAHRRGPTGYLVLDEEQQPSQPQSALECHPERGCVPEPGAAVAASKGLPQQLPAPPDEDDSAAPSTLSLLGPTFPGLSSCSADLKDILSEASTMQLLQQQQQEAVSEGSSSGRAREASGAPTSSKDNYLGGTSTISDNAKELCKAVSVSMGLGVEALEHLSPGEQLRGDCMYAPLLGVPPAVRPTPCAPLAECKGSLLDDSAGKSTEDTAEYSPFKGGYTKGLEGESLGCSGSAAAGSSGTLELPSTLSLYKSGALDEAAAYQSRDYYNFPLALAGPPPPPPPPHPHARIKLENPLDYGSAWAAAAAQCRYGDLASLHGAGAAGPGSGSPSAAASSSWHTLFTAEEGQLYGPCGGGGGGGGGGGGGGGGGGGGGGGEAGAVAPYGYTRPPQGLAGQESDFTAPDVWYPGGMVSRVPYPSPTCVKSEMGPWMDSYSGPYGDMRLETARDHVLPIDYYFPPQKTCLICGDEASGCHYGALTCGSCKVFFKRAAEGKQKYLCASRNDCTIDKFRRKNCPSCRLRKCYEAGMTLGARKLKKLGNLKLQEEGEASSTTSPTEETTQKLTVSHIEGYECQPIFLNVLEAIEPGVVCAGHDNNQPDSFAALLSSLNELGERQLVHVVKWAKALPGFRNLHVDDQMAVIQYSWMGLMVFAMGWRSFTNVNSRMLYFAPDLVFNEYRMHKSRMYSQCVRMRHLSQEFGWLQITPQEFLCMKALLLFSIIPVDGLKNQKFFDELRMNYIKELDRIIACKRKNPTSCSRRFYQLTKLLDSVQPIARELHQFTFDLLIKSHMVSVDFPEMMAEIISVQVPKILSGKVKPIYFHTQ

22Rv1 cells = test: Cell growth; assay type: cell-based, human
[2] = Parallel Artificial Membrane Permeability Assay; assay type: in vitro ADME; conditions: pH 6.5
[3] = Microsome metabolic assay; assay type: in vitro ADME; conditions: in comparison to control compounds
[4] = Solubility / precipitation in solvents; assay type: physicochemical
[5] = test system: H3K27ac and AR 3D chromatin contacts; test: AQuA-HiChIP; assay type: cell-based, human; conditions: 24 h at 20 µM, LNCaP-AR
In short: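 LNCaP-AR cells grown in DMEM, 10% FBS, penicillin-streptomycin-glutamine, 37 °C, 5% CO2. MNase-based HiChIP for AR and H3K27ac with medium-salt washes and mouse chromatin spike-in for absolute quantification (AQuA). Paired-end sequencing to at least 200 million reads. Loops were filtered by distance, minimum AQuA-CPM and connection number, merged into clusters, and ranked by summed short- and long-range contacts.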

GFP-AR [6] = target: T2, GFP-AR (Homo sapiens, UniProt P10275); assay type: cell-based; conditions: murine 3108 cells expressing GFP-AR
T2 sequence (P10275 1-920): T1 sequence (P10275 1-920)

hAR = target: T3, hAR (Homo sapiens, UniProt P10275); conditions: radioligand binding
T3 sequence (P10275 669-920 limits assumed): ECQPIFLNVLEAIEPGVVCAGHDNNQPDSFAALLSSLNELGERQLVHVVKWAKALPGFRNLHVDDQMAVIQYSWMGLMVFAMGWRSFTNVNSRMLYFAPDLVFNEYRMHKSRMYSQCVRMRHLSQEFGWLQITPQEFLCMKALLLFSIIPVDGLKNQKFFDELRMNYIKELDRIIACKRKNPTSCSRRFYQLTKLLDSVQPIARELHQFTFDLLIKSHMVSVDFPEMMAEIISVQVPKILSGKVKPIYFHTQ

[7] = target: T4, progesterone receptor (PR) (Homo sapiens, UniProt P06401); test: Radioligand binding assay, progesterone receptor
T4 sequence (P06401 1-933): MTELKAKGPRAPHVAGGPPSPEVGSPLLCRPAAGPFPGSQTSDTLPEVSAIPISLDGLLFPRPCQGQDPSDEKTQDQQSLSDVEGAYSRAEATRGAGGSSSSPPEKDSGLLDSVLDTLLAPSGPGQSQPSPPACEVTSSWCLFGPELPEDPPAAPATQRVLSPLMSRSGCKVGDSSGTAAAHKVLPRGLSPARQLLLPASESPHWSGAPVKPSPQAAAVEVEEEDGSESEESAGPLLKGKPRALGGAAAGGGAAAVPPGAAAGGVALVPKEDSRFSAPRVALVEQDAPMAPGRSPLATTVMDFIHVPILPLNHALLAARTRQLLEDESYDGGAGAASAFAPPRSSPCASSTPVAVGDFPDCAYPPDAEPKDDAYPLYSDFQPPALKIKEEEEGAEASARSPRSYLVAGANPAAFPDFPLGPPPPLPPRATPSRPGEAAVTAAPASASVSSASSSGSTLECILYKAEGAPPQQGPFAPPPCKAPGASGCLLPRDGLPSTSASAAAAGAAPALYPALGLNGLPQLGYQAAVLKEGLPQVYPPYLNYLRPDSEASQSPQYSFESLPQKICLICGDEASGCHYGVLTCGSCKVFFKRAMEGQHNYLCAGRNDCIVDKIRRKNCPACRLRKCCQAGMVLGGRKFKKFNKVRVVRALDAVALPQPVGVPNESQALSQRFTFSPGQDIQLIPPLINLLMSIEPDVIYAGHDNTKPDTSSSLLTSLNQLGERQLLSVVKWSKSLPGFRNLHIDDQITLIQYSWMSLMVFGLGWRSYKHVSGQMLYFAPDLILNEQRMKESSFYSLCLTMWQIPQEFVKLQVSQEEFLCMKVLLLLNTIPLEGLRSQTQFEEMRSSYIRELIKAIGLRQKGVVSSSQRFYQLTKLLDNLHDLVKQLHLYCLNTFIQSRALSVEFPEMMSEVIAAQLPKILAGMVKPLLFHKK
In short: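 Eurofins Panlabs radioligand binding with steroid hormone receptors and their respective ligands. Buffer: 50 mM Tris-HCl, 0.8 M NaCl, 10% glycerol, 2 mM dithiothreitol, 0.1% BSA, 2% EtOH, pH 7.4. Receptor-ligand incubation, then 15 min with hydroxyapatite slurry. Samples filtered, filters washed three times and counted for specifically bound ligand. Log concentration series gave Ki and IC50.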

GFP-AR [8] = target: T2, GFP-AR; test: GFP-AR construct nuclear translocation in human cell lines; assay type: cell-based; conditions: CSS
AR [9] = target: T1, AR; assay type: cell-based; conditions: VCaP, CSS and 10 nM R1881
LAPC4 xenograft = LAPC4 xenograft growth in vivo; set-up: species or system mice; conditions: 20 mg/kg via oral gavage, 42 days
LNCaP-AR cells = test: Cell growth; assay type: cell-based, human
[10] = once peak concentration is reached; cited from earlier work

Structure (SMILES): Cn1cc(-c2ccc(CN3C(=S)N(c4ccc(C#N)c(C(F)(F)F)c4)C(=O)C3(C)C)cc2)nn1 [15b]
- anti-AR transcriptional activity (in words) (AR [1]): dramatic loss in activity

Structure (SMILES): CC1(C)C(=O)N(c2ccc(C#N)c(C(F)(F)F)c2)C(=S)N1Cc1ccc(-c2c[nH]nn2)cc1 [BG-15a]
- growth inhibition compared to enzalutamide (22Rv1 cells): more efficacious in inhibiting growth compared to enzalutamide
- drug recovery and cell permeability (PAMPA) [2]: performed similarly to each other and enzalutamide
- microsomal half-life (in words) [3]: notably high half-life
- solubility (in words) [4]: limited
- H3K27ac long-range contacts at AR loops [5]: decreased long-range acetylation contacts at AR loops
- AR translocation to the nucleus (nuclear to cytoplasmic ratio, dose response) (GFP-AR [6]): induced nuclear translocation at doses 100 nM to 10 µM
- AR binding affinity (in words) (hAR): strong AR binding affinity
- binding affinity to the PR (in words) [7]: nanomolar range binding affinity
- AR nuclear translocation (GFP-AR construct) (GFP-AR [8]): consistently stimulated AR nuclear translocation
- AR transcriptional activity (luciferase) (AR [9]): dose-dependent decrease of AR activity
- tumor growth (LAPC4 xenograft): inhibition of tumor growth
- growth inhibition compared to enzalutamide (LNCaP-AR cells): more efficacious in inhibiting growth compared to enzalutamide

Structure (SMILES): CNC(=O)c1ccc(N2C(=S)N(c3ccc(C#N)c(C(F)(F)F)c3)C(=O)C2(C)C)cc1F [Enzalutamide, enzalutamide]
- half-life in patients [10]: around 5 days

Structure (SMILES): CC(O)(CS(=O)(=O)c1ccc(F)cc1)C(=O)Nc1ccc(C#N)c(C(F)(F)F)c1 (stereo not drawn) [bicalutamide]
- H3K27ac long-range contacts at AR loops [5]: decreased long-range acetylation contacts at AR loops
